ARNT TACC3 PPI – ARNT/TACC3 interaction disruption. actives 0.66% (n = 390,000). AID 623870. AlphaScreen His-ARNT PAS-B/GST-TACC3 binding, luminescence; TACC3 fragment carries E629A point mutation. inhibition, % at 9.99 µM. Q9Y6A5;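 active = mean inhibition of replicates at least 50% and at least half of replicates each reaching 50%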
CAL PDZ FP-1 – CAL PDZ (human) peptide binding inhibition; Q9HD26; purified CAL PDZ, TMR-peptide fluorescence polarization, 1 h; inhibition, % at 24.9 µM; actives 0.92% (n = 300,000);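 active = mean inhibition of at least 30% with at least half of replicates also reaching 30%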
CAL PDZ FP-2 – human CAL PDZ-peptide interaction inhibition. Q9HD26. purified CAL PDZ, TMR-peptide fluorescence polarization, 1 h. inhibition, % at 20 µM. actives 0.02% (n = 330,000). AID 504414;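 active = highest replicate inhibition of at least 40%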
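Control set: unlabelled peptide and DMSO controls / Material: purified CerCALP PDZ construct / Timing: 1 h incubation at room temperature before polarization reading / Doses: 20 µM, one dose / Detection: fluorescence polarization (mP)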
CaV13 ICDI inh – Primary screen for inhibitors of IQ motif and Ca2+-dependent inactivation inhibitor domain binding in CACNA1D, Förster resonance energy transfer in living cells, …. HEK cells, CFP/YFP FRET ICDI-IQ, plate reader, 10 min; percent FRET-ratio fall versus neutral wells. inhibition, % at 12.3 µM. actives 0.098% (n = 340,000);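 active = mean replicate inhibition of at least 30% and at least 1% of replicates passing that level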
Numbers stand for hits; - = inactive; . = no result given; + = active, no number. In the library only some 1.2% were active in any assay of this set; here they are far more common.

SMILES	ARNT TACC3 PPI	CAL PDZ FP-1	CAL PDZ FP-2	CaV13 ICDI inh
CCC(=O)N(C)C[C@H]1Oc2cc(-c3ccc(F)cc3)ccc2S(=O)(=O)N([C@H](C)CO)C[C@@H]1C	-	.	.	.
COC(=O)c1ccccc1NC(=O)CCCn1nc(C)c2c(C)n(-c3ccccc3)nc2c1=O	-	.	-	-
CCN(c1ccccc1)S(=O)(=O)c1ccc(OC)c(NC(=O)CN(C)C)c1	-	-	-	+
CCC(=O)NC(=S)NNC(=O)c1ccc(OC)cc1	68.0	-	-	-
CN1C[C@@H]2[C@H](c3ccccc31)[C@@H](CO)N2C(=O)Nc1ccc(F)cc1	-	.	.	.
COc1ccc(CCNC(=O)c2cc(S(=O)(=O)N3CCCCC3)c[nH]2)cc1OC	-	.	-	43.2
CCSc1ccc(C(=O)Nc2ccc(Br)cn2)cc1[N+](=O)[O-]	-	38.6	-	-
CC(C)CC(=O)NC(=S)NNC(=O)c1ccc([N+](=O)[O-])cc1	-	-	-	-
C[C@H](CO)N1C[C@H](C)[C@@H](CN(C)C(=O)Nc2ccc(F)cc2)Oc2c(NS(=O)(=O)c3ccc(F)cc3)cccc2C1=O	-	.	.	.
O=C(C[C@H]1CC[C@H](NC(=O)NC2CCCC2)[C@H](CO)O1)NCc1ccc(F)cc1	-	.	.	.
COc1ccc2nc(/N=C/c3c(C)[nH]n(-c4ccc(C)cc4C)c3=O)sc2c1	66	-	-	-
O=C(/C=C/c1cccc([N+](=O)[O-])c1)NCCSCc1cccc(Cl)c1	-	52	-	-
CN1CCN(C(=O)CC2C(=O)NCCN2Cc2ccc(-c3ccccc3)cc2)CC1 (stereo not drawn)	-	71.3	-	-
Cc1ccccc1NC(=O)CCCCC(=O)Nc1ccccc1C	-	-	-	-
C[C@@H]1CCCCO[C@@H](CN(C)Cc2ccncc2)[C@H](C)CN([C@@H](C)CO)C(=O)c2cc(NC(=O)NC3CCCCC3)ccc2O1	-	.	.	.
COc1ccccc1-c1cnc2c(c1)C(=O)N([C@H](C)CO)C[C@@H](C)[C@H](CN(C)Cc1cncnc1)O2	-	.	.	.
Cc1ccc(C(c2nnnn2C2CCCCC2)N2CCc3ccccc32)cc1 (stereo not drawn)	-	74	-	-
Cc1ccc(-c2csc3nc4c5ccccc5c(NCCCN(C)C)nn4c(=O)c23)cc1	67	.	-	-
Cc1nnc(SCC(=O)NNC(=O)CC#N)[nH]c1=O	48	-	-	-
Cc1cc(=S)nc(-c2ccccn2)[nH]1	59	-	-	-
O=C(COc1ccc(Cl)cc1)NCCCn1ccnc1	47	-	-	.
O=C(COc1cccc2cccnc12)N/N=C/c1ccccc1O	-	-	-	-
CC(C)N(C(=O)COC(=O)c1cccc(N(C)C)c1)c1ccccc1	-	49	-	-
Oc1ccc(NC(=S)N=Nc2c(O)[nH]c3ccccc23)cc1	66.6	-	-	-
C[C@H](O)C#Cc1cnc2c(c1)C(=O)N([C@@H](C)CO)C[C@@H](C)[C@H](CN(C)Cc1cccc(F)c1)O2	-	.	.	.
SMILES	ARNT TACC3 PPI	CAL PDZ FP-1	CAL PDZ FP-2	CaV13 ICDI inh
Cc1cc(C(=O)COC(=O)C2CCN(C(=O)c3ccc(Cl)cc3)CC2)c(C)n1CC1CCCO1 (stereo not drawn)	-	66.5	-	-
Cc1ccc(C)c(NC(=O)/C(C#N)=C/c2cn(CC(=O)NCc3ccco3)c3ccccc23)c1	-	44	-	-
COc1ccccc1N1CCN(C(=O)c2cc(-c3ccccc3)on2)CC1	-	-	-	-
NC(=O)CC(NC(=O)Cc1cccc2ccccc12)c1ccc(NCc2ccccc2)c([N+](=O)[O-])c1 (stereo not drawn)	-	-	-	-
COc1ccccc1NC(=S)NNC(=O)c1nn(C)cc1Cl	56.8	-	-	-
C[C@@H]1CN([C@H](C)CO)C(=O)c2cc(NC(=O)CCCN(C)C)ccc2O[C@@H](C)CCCCO[C@@H]1CN(C)C(=O)NC1CCCCC1	-	.	.	.
CCC(C)NC(=O)c1ccccc1-c1ccccc1C(=O)NC(C)CC (stereo not drawn)	-	72.5	-	-
COCCCNC(=S)NNC(=O)c1csc(C)n1	57	-	-	-
C[C@H](CO)N1C[C@H](C)[C@H](CN(C)Cc2ccc3c(c2)OCO3)Oc2ccc(NS(=O)(=O)c3cn(C)cn3)cc2CC1=O	-	.	.	.
C[C@@H]1CCCCO[C@@H](CN(C)S(=O)(=O)c2cn(C)cn2)[C@@H](C)CN([C@H](C)CO)C(=O)c2cc(NC(=O)CCC(F)(F)F)ccc2O1	-	.	.	.
C/C=C/c1ccc2c(c1)O[C@H](CN(C)C(=O)C1CCOCC1)[C@H](C)CN([C@H](C)CO)S2(=O)=O	-	.	.	.
Brc1ccc(-c2noc(C3CCCCC3)n2)cc1	-	107	-	-
C[C@@H](O)C#Cc1ccc([C@@H]2[C@@H](CO)N3CCCCN(S(=O)(=O)c4ccccc4)C[C@@H]23)cc1	-	.	.	.
COC(=O)C1=CN(Cc2ccc(OC)c(OC)c2)C=C(C(=O)OC)C1c1cccc(OC)c1OC	-	-	-	-
COc1ccc(S(=O)(=O)Nc2cccc3c2O[C@@H](CN(C)Cc2ccc(C(F)(F)F)cc2)[C@H](C)CN([C@@H](C)CO)C3=O)cc1	-	.	.	.
CCC(=O)Nc1ccc2c(c1)C(=O)N(C)[C@@H]1CC[C@H](CC(=O)NCCc3ccccc3)O[C@@H]1CO2	-	.	.	.
CN1C(=O)c2cc(NC(=O)c3ccc(F)cc3)ccc2OC[C@H]2O[C@H](CC(=O)O)CC[C@H]21	-	.	.	.
CCC(=O)Nc1sc2c(c1C(N)=O)CCN(Cc1ccccc1)C2	-	.	-	48.4
O=C(COC(=O)c1ccc(Br)o1)NCc1ccc(Cl)cc1	-	31	-	-
COc1ccc(Nc2nc(-c3cccs3)nc3ccccc23)c(OC)c1	-	-	-	-
COc1cc(C2C(C#N)=C(N)N(N(C)C)C3=C2C(=O)CC(C)(C)C3)cc(OC)c1OC (stereo not drawn)	.	44.3	-	-
CC[C@]12c3[nH]c4cc(CCC(=O)N(C)C)ccc4c3CCN1C(=O)[C@@H](CC(=O)NCCCOC)C[C@@H]2C(=O)N1CCN(C(=O)C2CC2)CC1	-	32	-	-
COc1ccc(OC)c(S(=O)(=O)Nc2c(C)n(C)n(-c3ccccc3)c2=O)c1	-	74.4	-	-

Screening data from PubChem.
